Measured values taken from publication PMC4561054 (Drugs in R&D, 2015).
Several values for one entry are separate records, joined by “and”; a condition that tells them apart may be missing. Equal values may be shown once. Entries after “also recorded” stand apart in the source; their conditions may differ. Read-outs that look alike come from different tables or passages of the source.

Assays:
[1] = cited from earlier work
[2] = cited from earlier work; remark: listed apart in the source
[3] = preclinical studies; cited from earlier work
[4] = Safety evaluation, Study 1; type: in vivo, human
Outline: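 Six healthy male nonsmokers (18–55 y) given one oral 200-mg dose of radiolabelled test compound in polyethylene glycol 400, fed. Safety covered subject-reported AEs, hematology, biochemistry, coagulation, urinalysis and electrocardiogram. Descriptive statistics only.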

[5] = Safety and tolerability, Study 2; type: in vivo, human
Outline: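 Non-HCV-infected adults (18–70 y). Severe renal impairment group had MDRD eGFR ≤29 mL/min/1.73 m2 and no dialysis. Controls had eGFR ≥80 and were matched for sex, race, age and BMI. All took 150 mg test compound orally daily, fed, for 7 days. Subject-reported AEs recorded; hematology/biochemistry on Days 1, 3, 5, 7 and 8; urinalysis and ECG on Days 1 and 7.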

[6] = tested on: HCV genotype 1; settings: COSMOS; simeprevir plus sofosbuvir with or without ribavirin; cited from earlier work
[7] = tested on: HCV genotype 1; settings: treatment-naïve patients, simeprevir plus ribavirin and pegylated interferon, cited from earlier work
[8] = 14C-simeprevir mass balance study; type: in vivo, human; settings: as summarised in Discussion
Outline: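 Healthy adult males (18–55 y, BMI 18.0–30.0 kg/m2, nonsmokers). Single oral 200-mg dose of 14C-labelled plus unlabelled test compound in polyethylene glycol 400, fed, 1.85 MBq total. Urine pooled at 0–8, 8–16, 16–24, 24–36 and 36–48 h, then every 24 h. Every stool collected until ≥Day 8, <2 % of dose excreted per 24 h, and ≥7 stools. Radioactivity read by […] and expressed as % of dose; six subjects.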

[9] = tested on: plasma proteins; test: Unbound simeprevir in plasma; type: in vitro ADME, human
Outline: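 Subjects with severe renal impairment or matched normal renal function, given 150 mg test compound orally daily for 7 days. Blood drawn pre-dose and 4 h post-dose. Unbound concentration measured by dialysis, then liquid scintillation counting of spiked tritiated test compound. Mean and SD reported per time point, plus fraction unbound.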

[10] = type: in vivo, human; settings: for half-life: both, human, plasma, oral, 150 mg, Mean half-life
Outline: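 Severe renal impairment (eGFR ≤29 mL/min/1.73 m2) versus matched normal-function subjects (eGFR ≥80), n = 8 each. Oral 150 mg test compound capsule daily, fed, for 7 days; Day 7 dose given after ≥10-h fast plus standard breakfast. Plasma drawn pre-dose Days 5–6 and on Day 7 at 0–72 h; LC-MS/MS. Noncompartmental Cmin, Cmax and AUC24 taken on log scale. Linear mixed-effects model gave LS means and 90 % CI of group difference.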

[11] = cited from earlier work; remark: listed apart in the source
[12] = 14C-daclatasvir excretion study
[13] = moderate to severe renal impairment vs healthy, single 400-mg dose
[14] = whole study period, six healthy subjects
[15] = renal impairment group, treatment phase
[16] = subject with rhabdomyolysis (also on high-dose fenofibrate), Day 9

COC(=O)N[C@H](C(=O)N1CCC[C@H]1c1nc(-c2ccc(-c3ccc(-c4c[nH]c([C@@H]5CCCN5C(=O)[C@@H](NC(=O)OC)C(C)C)n4)cc3)cc2)c[nH]1)C(C)C [daclatasvir]
Recovery from the feces [1, 12]: 88%
Total radioactivity dose eliminated in urine [1, 12]: 6.6%
Renal excretion [1]: < 10%
Increase in AUCinf ([2]; ESRD): ~51%
Increase in AUCinf ([2]; moderate renal impairment): approximately 18%
Increase in AUCinf ([2]; severe renal impairment): ~39%

CC(C)OC(=O)[C@H](C)N[P@](=O)(OC[C@H]1O[C@@H](n2ccc(=O)[nH]c2=O)[C@](C)(F)[C@@H]1O)Oc1ccccc1 [sofosbuvir]
14C-sofosbuvir recovered from the urine ([1]; 400-mg 14C-sofosbuvir dose): 80%
Increase in AUCinf ([2]; mild renal impairment vs normal renal function, single 400-mg dose): 61%
Increase in AUCinf ([2]; moderate renal impairment vs normal renal function, single 400-mg dose): 107%
Increase in AUCinf ([2]; severe renal impairment vs normal renal function, single 400-mg dose): 171%

NC(=O)c1ncn([C@@H]2O[C@H](CO)[C@@H](O)[C@H]2O)n1 [ribavirin]
Radioactivity excreted in the urine ([1]; 600-mg 14C-ribavirin dose): 61%
Decrease in apparent clearance [2, 13]: 50–75%
Increase in AUC [2, 13]: two- to three-fold increase

COc1ccc2c(O[C@@H]3C[C@H]4C(=O)N[C@]5(C(=O)NS(=O)(=O)C6CC6)C[C@H]5/C=C\CCCCN(C)C(=O)[C@@H]4C3)cc(-c3nc(C(C)C)cs3)nc2c1C [simeprevir]
Tissue distribution [3]: predominately distributed to the liver and intestines with low distribution (similar or less than plasma) to the kidneys
Deaths or AEs resulting in permanent premature discontinuation ([4]; Study 1): No deaths or AEs resulting in permanent premature discontinuation from the study occurred
Dry mouth, subjects [4, 14]: one subject
Increased ALT and AST levels, subjects [4, 14]: two subjects
Prolonged aPTT, subjects [4, 14]: two subjects
Subjects with at least one AE ([4]; whole study period, six healthy subjects, single 200-mg dose): five subjects
Deaths or AEs resulting in permanent premature discontinuation of simeprevir ([5]; Study 2): No deaths or AEs resulting in permanent premature discontinuation of simeprevir occurred
Severity of most AEs ([5]; Study 2, both groups): grade I or II; also recorded: grade 1 or 2
Subjects with at least one AE ([5]; control group, treatment phase): 12.5%
Subjects with at least one AE ([5]; control group, whole study period): 37.5%
Severity of rhabdomyolysis ([5]; one subject of renal impairment group, also receiving fenofibrate): grade 3
Subjects with at least one AE [5, 15]: 50%
Subjects with hyperbilirubinemia [5, 15]: 12.5%
Subjects with hypertension [5, 15]: 12.5%
Subjects with increased blood alkaline phosphatase [5, 15]: 12.5%
Subjects with myalgia [5, 15]: 12.5%
Subjects with rhabdomyolysis [5, 15]: 12.5%
Subjects with at least one AE ([5]; renal impairment group, whole study period): 50%
Relatedness of rhabdomyolysis and myalgia (investigator) ([5]; same subject, also taking high-dose fenofibrate): probably related to simeprevir
Creatine kinase level [5, 16]: 96.76 μkat/L
Creatine kinase muscle brain fraction levels [5, 16]: 20.84 µg/L and 19.45 µg/L
Myoglobin levels [5, 16]: 1200 µg/L and 1475 µg/L and 1476 µg/L
SVR rates [6]: 92–94%
SVR rate ([7]; QUEST-1): 80%
SVR rate ([7]; QUEST-2): 81%
14C-simeprevir excreted in the urine [8]: < 2%
Mean unbound plasma concentration ([9]; matched healthy subjects, 4 h post-dose, SD 0.2574): 0.2714
Mean unbound plasma concentration ([9]; matched healthy subjects, pre-dose, SD 0.1567): 0.1142
Mean unbound plasma concentration ([9]; subjects with renal impairment, 4 h post-dose): 0.4216 (SD 0.3319)
Mean unbound plasma concentration ([9]; subjects with renal impairment, pre-dose): 0.2892 (SD 0.4411)
AUC24h higher in severe renal impairment compared with healthy subjects ([10]; based on LS mean ratio, Day 7): 62%
Cmax higher in severe renal impairment compared with healthy subjects ([10]; based on LS mean ratio, Day 7): 34%
half-life ([10]; healthy subjects): 16.7 h
half-life ([10]; subjects with severe renal impairment): 24 h
half-life ([11]; HCV-infected subjects with normal renal function): 41 h
AUC (range of concentrations observed in phase III studies) ([11]; HCV-infected subjects without renal impairment): 4848–449,185 ng·h/mL
Concentrations in subjects with HCV infection compared with non-HCV-infected subjects [11]: two- to three-fold higher
